Results: publication PMC3068526 (Science (New York, N.Y.), 2010)

Key:
ghrelin knockout animals = experiment: intraperitoneal glucose challenge in ghrelin knockout animals; format: in vivo, mouse; settings: compared to vehicle or to wt animals analyzed in parallel
p300 HAT = experiment: in vitro inhibition of acetyl-CoA utilizing enzyme p300 HAT; format: biochemical; settings: at 10 μM
[1] = system: ghrelin knockout C57BL6 mice; experiment: body weight and adiposity in ghrelin knockout mice; format: in vivo, mouse
PCAF HAT = experiment: in vitro inhibition of acetyl-CoA utilizing enzyme PCAF HAT; format: biochemical; settings: at 10 μM
human islet cells = experiment: insulin response of human islet cells to a glucose challenge; format: cell-based; settings: human islet cells pre-treated with compound
GOAT = target: T1, GOAT (Homo sapiens, UniProt Q96T53); format: cell-based
T1 sequence (Q96T53 1-435): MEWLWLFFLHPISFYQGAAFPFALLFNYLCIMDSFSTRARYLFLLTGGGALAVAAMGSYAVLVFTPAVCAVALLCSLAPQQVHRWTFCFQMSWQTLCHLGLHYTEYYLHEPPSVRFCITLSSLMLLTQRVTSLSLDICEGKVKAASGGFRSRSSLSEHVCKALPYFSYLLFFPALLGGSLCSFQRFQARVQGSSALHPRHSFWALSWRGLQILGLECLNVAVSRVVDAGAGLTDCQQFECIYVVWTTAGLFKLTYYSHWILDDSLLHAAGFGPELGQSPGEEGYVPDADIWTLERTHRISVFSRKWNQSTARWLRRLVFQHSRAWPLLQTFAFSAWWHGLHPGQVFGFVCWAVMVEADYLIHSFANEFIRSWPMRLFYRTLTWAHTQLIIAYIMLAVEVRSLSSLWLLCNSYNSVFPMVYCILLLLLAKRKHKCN
Procedure, shortened: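 HeLa and HEK cells stably expressing GOAT and preproghrelin were grown in octanoic acid-supplemented medium. Acyl and desacyl ghrelin were measured after test compound exposure, either as a time course at 6 μM in HeLa cells or as a dose-response after 24 h incubation. IC50 was derived from the acyl ghrelin reduction.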

[2] = system: wild type (wt) C57BL6 animals; experiment: serum acyl and desacyl ghrelin levels in mice after intraperitoneal dosing; format: in vivo, mouse; settings: 11 μmol/kg (40 mg/kg) intraperitoneal, wt C57BL6 mice on MCT diet
Procedure, shortened: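 Wild-type C57BL6 mice on a medium-chain triglyceride diet were given a single IP dose of test compound at 11 μmol/kg (40 mg/kg), or the D4-Tat control or vehicle (n = 5). Serum acyl and desacyl ghrelin and percent acyl ghrelin were measured at 6, 12 and 24 h. Standard errors are reported.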

cell viability = experiment: cell viability; format: cell-based; settings: in the concentration range studied
[3] = system: serotonin N-acetyltransferase; experiment: in vitro inhibition of serotonin N-acetyltransferase; format: biochemical; settings: at 10 μM
wt C57BL6 mice = experiment: body weight and QMR fat/lean mass in wt mice on MCT diet, one month treatment; format: in vivo, mouse; settings: 11 μmol/kg IP every 24 h
Procedure, shortened: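 Wild-type C57BL6 mice on a medium-chain triglyceride diet received test compound at 11 μmol/kg IP every 24 h for one month (n = 5) or vehicle (n = 6). Body mass was recorded daily, and fat and lean mass were determined by quantitative magnetic resonance. Standard errors are reported.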

wt mice [4] = experiment: weight gain in wt mice fed a high fat diet; format: in vivo, mouse
GHSR-1a receptor = GHSR-1a receptor antagonism; format: cell-based
wt mice [5] = experiment: blood chemistries and blood cell counts after one month of treatment; format: in vivo, mouse
UCP2 mRNA = experiment: QRT-PCR of islets and gastric fundus isolated from treated mice; format: in vivo, mouse
[6] = system: recombinant solubilized or microsomal GOAT; experiment: UV crosslinking of biotin-tagged benzoyl-phenylalanine analogs to GOAT; format: binding; settings: competitor at 100 μM
Procedure, shortened: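 Solubilized GOAT was UV-crosslinked with biotin-tagged benzophenylalanine-containing probe analogs (L5BP, F4BP) at 5 μM, with or without 100 μM unlabelled test compound as competitor. Cross-linked GOAT was detected on immunoblots with streptavidin, and loading was checked with anti-FLAG.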

[7] = system: recombinant microsomal GOAT; experiment: in vitro acyltransferase inhibition assay; format: biochemical; settings: 100 nM compound, within 5 min (5 min reaction), radioactive assay
[8] = ghrelin knockout mice on MCT diet, 11 μmol/kg, 1 mo

Compound: CCCCCCC(SCCNC(=O)CCNC(=O)[C@H](O)C(C)(C)COP(=O)(O)OP(=O)(O)OC[C@H]1O[C@@H](n2cnc3c(N)ncnc32)[C@H](O)[C@@H]1OP(=O)(O)O)C(=O)NC[C@H](NC(=O)[C@H](CO)NC(=O)CN)C(=O)N[C@@H](Cc1ccccc1)C(=O)N[C@@H](CC(C)C)C(=O)N[C@@H](CO)C(=O)N1CCC[C@H]1C(=O)N[C@@H](CCC(=O)O)C(=O)N[C@@H](Cc1c[nH]cn1)C(=O)N[C@@H](CCC(N)=O)C(=O)NCCCCCC(=O)N[C@@H](Cc1ccc(O)cc1)C(=O)NCC(=O)N[C@@H](CCCNC(=N)N)C(=O)N[C@@H](CCCCN)C(=O)N[C@@H](CCCCN)C(=O)N[C@@H](CCCNC(=N)N)C(=O)N[C@@H](CCCNC(=N)N)C(=O)N[C@@H](CCC(N)=O)C(=O)N[C@@H](CCCNC(=N)N)C(=O)N[C@@H](CCCNC(=N)N)C(=O)N[C@@H](CCCNC(=N)N)C(N)=O (stereo partly shown) [GO-CoA-Tat]
- effect in glucose challenge (ghrelin knockout animals): did not have a significant effect
- inhibition of p300 HAT (p300 HAT): less than 15%
- fat mass (QMR) [1, 8]: did not significantly alter
- lean mass (QMR) [1, 8]: did not significantly alter
- weight ([1]; ghrelin knockout mice on MCT diet, 11 μmol/kg, 1 mo, n = 5 vs vehicle n = 5): did not significantly alter
- weight gain of treated ghrelin knockout mice versus treated age-matched wt mice ([1]; separate long term study, one month of administration): gained more weight
- inhibition of PCAF HAT (PCAF HAT): less than 15%
- insulin response to a glucose challenge (human islet cells): statistically significant increase in insulin response
- inhibition of production of desacyl ghrelin (GOAT; GOAT/preproghrelin stably expressing HeLa and HEK cells): not desacyl ghrelin
- exposure time needed for maximal inhibition of acyl ghrelin (GOAT; preproghrelin/GOAT-transfected HeLa and HEK cells, 6 μM in HeLa time course): 24 h
- serum levels of desacyl ghrelin [2]: no significant effect
- time of maximum inhibition of serum acyl ghrelin after administration [2]: 6 h
- serum levels of acyl ghrelin ([2]; n = 5, 6, 12 and 24 h): decreased serum levels of acyl ghrelin
- toxicity to cell viability (cell viability): non-toxic
- inhibition of serotonin N-acetyltransferase [3]: less than 15%
- weight gain (wt C57BL6 mice; n = 5 vs vehicle n = 6): prevented the significant weight gain
- fat mass (QMR) (wt C57BL6 mice; relative to controls): significantly lower fat mass
- lean mass (QMR) (wt C57BL6 mice; relative to controls): but not lean mass
- fat mass (wt mice [4]): relative reduction of fat mass
- food intake (wt mice [4]): no effect on food intake
- lean mass (wt mice [4]): without a change in lean mass
- weight gain (wt mice [4]): slowed weight gain
- antagonism of GHSR-1a receptor (GHSR-1a receptor): does not antagonize
- IGF-1 levels (wt mice [5]): lower IGF-1 levels
- blood glucose (wt mice [5]): lower blood glucose
- generalized toxicity by blood chemistries and blood cell counts (wt mice [5]): no evidence of liver, renal, pancreas, or bone marrow toxicities
- effects on UCP2 mRNA in the gastric fundus (UCP2 mRNA; gastric fundus from mice treated 24 h prior to isolation, n = 3): non-statistically significant effects
- reduction in UCP2 mRNA in islets (UCP2 mRNA; islets isolated from mice treated 24 h prior to isolation, compared to D4-tat treated mice, n = 3): 20 fold
- levels of insulin, ghrelin, or GHSR mRNAs in islets (UCP2 mRNA; islets isolated from treated mice, compared to D4-tat treated mice): no change
- blocking of cross-linking of F4BP/L5BP analogs to GOAT (competitor) [6]: can be blocked by GO-CoA-Tat
- GOAT inhibition [7]: Virtually complete GOAT inhibition
